This note sets out measurements from ChEMBL document CHEMBL4229571, “Development of 13H-benzo[f]chromeno[4,3-b][1,7]naphthyridines and their salts as potent cytotoxic agents and topoisomerase I/IIα inhibitors” (2018).

Several values for one entry are separate records, joined by “and”; a condition that tells them apart may be missing. Equal entries are not always repeated. Where only a bound is given, the exact number is not on record here.

For experiment [1], the system named is NCI-H23. As to the kind of experiment: Cytotoxicity against human NCI-H23 cells assessed as growth inhibition after 72 hrs by SRB assay. The format is functional. A digest of the protocol: (§1)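 SRB assay per NCI protocol: 2 × 10^3 cells/well seeded, compounds in DMSO/media added next day (day 0) in quadruplicate at 1 nM–10 μM final, DMSO <0.1%. After 72 h, TCA fixation overnight at 4°C, 0.4% SRB 1 h, dye dissolved in 10 mM Tris, A690 read; day 0 absorbance subtracted. GI50 = concentration giving 50% drop in net growth, mean of three experiments.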

Experiment [2] concerns HCT-15. Description: Cytotoxicity against human HCT15 cells assessed as growth inhibition after 72 hrs by SRB assay. The format is functional. The procedure, abridged:
as §1
On the technique in general: Sulforhodamine B stains cellular protein and so reports cell mass.

The test system of experiment [3] is NUGC-3. Description: Cytotoxicity against human NUGC3 cells assessed as growth inhibition after 72 hrs by SRB assay. The format is functional. The procedure, abridged: as §1
For experiment [4], the system named is ACHN. Description: Cytotoxicity against human ACHN cells assessed as growth inhibition after 72 hrs by SRB assay. Format: functional. A digest of the protocol:
as §1

The subject of experiment [5] is PC-3. As to the kind of experiment: Cytotoxicity against human PC3 cells assessed as growth inhibition after 72 hrs by SRB assay. Format: functional. The procedure, abridged: as §1
The subject of experiment [6] is MDA-MB-231. As to the kind of experiment: Cytotoxicity against human MDA-MB-231 cells assessed as growth inhibition after 72 hrs by SRB assay. The format is functional. The procedure, abridged: as §1
In experiment [7] the target is T1, DNA topoisomerase 1 (Homo sapiens) (UniProt P11387).
T1 sequence (whole entry): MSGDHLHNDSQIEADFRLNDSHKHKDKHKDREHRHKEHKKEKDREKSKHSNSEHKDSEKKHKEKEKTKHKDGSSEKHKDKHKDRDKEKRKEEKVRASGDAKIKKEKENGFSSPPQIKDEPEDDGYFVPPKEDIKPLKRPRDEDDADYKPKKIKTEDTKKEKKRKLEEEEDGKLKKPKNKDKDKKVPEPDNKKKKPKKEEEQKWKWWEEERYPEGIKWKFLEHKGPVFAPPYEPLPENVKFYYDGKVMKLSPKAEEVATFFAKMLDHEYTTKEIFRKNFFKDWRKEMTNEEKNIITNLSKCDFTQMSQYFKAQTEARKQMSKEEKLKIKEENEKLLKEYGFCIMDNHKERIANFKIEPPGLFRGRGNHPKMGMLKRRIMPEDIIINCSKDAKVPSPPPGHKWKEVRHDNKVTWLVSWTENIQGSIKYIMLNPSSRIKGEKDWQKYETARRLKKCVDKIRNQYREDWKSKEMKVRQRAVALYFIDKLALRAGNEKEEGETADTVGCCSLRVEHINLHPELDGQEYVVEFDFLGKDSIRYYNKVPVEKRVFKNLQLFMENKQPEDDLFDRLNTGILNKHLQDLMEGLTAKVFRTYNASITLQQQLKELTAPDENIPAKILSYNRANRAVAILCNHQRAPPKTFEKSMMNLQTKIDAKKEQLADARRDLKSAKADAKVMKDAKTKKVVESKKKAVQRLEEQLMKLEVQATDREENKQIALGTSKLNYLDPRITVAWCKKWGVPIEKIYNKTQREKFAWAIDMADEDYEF
Description: Inhibition of recombinant human DNA topoisomerase 1 at 100 uM using supercoiled pBR322 DNA as substrate after 30 mins by densitometric analysis relative to control. The procedure, abridged: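 Relaxation of 100 ng supercoiled pBR322 by 1 unit recombinant human topo I, 37 °C for 30 min, in 10 mM Tris-HCl pH 7.9, 150 mM NaCl, 0.1% BSA, 1 mM spermidine, 5% glycerol. Stopped with sarcosyl solution, run on 1% agarose/TAE at 15 V for 7 h, ethidium bromide stained, bands quantified by densitometry. Camptothecin as positive control. Compounds first screened at 100 μM; those over 30% inhibition retested at 20 μM.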

The target in experiment [8] is DNA topoisomerase 2-alpha (Homo sapiens) (UniProt P11388). As to the kind of experiment: Inhibition of recombinant human DNA topoisomerase 2-alpha at 100 uM using supercoiled pBR322 DNA as substrate after 30 mins by densitometric analysis relative to control. A digest of the protocol: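 200 ng supercoiled pBR322 with 4 units human topo IIα, 30 min at 30 °C, in 10 mM Tris–HCl pH 7.9, 50 mM NaCl, 5 mM MgCl2, 1 mM EDTA, 1 mM ATP, 15 μg/mL BSA. Stopped with EDTA, run on 1% agarose/TAE at 60 V for 1 h, bands quantified by densitometry. Etoposide as positive control. Screening at 100 μM; above 30% inhibition, retested at 20 μM.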
Sequence of DNA topoisomerase 2-alpha (Homo sapiens) (P11388 whole entry): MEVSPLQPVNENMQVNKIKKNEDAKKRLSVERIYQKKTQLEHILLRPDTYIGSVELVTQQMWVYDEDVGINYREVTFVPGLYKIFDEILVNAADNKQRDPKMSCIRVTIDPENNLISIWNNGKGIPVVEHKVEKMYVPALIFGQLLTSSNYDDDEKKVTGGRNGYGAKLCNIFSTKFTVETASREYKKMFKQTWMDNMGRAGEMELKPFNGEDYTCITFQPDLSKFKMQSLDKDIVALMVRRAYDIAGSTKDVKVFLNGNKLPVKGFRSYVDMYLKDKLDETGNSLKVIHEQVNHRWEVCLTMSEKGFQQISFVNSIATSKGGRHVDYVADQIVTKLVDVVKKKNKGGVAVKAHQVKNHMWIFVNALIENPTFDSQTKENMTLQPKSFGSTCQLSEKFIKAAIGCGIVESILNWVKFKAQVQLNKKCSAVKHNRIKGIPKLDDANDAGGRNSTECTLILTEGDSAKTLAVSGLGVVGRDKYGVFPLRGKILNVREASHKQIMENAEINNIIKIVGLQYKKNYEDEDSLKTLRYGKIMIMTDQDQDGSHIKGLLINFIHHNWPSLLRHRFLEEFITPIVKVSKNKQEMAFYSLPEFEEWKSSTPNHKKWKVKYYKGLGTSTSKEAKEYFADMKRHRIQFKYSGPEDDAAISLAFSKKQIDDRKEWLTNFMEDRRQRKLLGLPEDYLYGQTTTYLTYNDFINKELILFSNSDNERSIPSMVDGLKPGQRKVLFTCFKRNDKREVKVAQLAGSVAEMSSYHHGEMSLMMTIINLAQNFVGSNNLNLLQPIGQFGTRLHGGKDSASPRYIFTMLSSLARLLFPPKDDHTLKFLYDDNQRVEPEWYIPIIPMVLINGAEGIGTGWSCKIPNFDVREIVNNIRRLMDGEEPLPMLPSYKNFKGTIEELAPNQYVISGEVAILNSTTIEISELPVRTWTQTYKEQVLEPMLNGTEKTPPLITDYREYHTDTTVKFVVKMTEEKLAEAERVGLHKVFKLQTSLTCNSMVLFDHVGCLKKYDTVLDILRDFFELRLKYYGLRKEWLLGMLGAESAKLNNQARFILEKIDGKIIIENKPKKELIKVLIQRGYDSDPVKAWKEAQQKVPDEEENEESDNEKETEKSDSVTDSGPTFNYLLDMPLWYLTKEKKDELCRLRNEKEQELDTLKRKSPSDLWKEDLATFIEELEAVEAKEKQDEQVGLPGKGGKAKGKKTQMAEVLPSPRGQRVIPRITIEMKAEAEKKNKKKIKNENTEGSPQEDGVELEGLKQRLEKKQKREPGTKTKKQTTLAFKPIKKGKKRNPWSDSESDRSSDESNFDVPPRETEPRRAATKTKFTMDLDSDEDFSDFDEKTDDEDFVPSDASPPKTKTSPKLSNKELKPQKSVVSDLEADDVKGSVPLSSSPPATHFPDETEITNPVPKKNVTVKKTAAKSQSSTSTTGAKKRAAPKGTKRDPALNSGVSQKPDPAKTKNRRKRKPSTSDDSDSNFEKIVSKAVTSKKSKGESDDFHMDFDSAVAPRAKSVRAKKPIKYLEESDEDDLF

With `Cc1c2c(nc3cnc4ccccc4c13)-c1cc(Cl)ccc1OC2`, the GI50 – broadly, the concentration giving 50% growth inhibition – is > 10 µM in experiment [1] (Homo sapiens, NCI-H23, 72 h); > 10 µM in experiment [2] (Homo sapiens, HCT-15, 72 h); > 10 µM in experiment [3] (Homo sapiens, NUGC-3, 72 h); > 10 µM in experiment [4] (Homo sapiens, ACHN, 72 h); > 10 µM in experiment [5] (Homo sapiens, PC-3, 72 h); > 10 µM in experiment [6] (Homo sapiens, MDA-MB-231, 72 h).

Turning to `COc1cccc2c1C(=O)c1c(O)c3c(c(O)c1C2=O)C[C@@](O)(C(=O)CO)C[C@@H]3O[C@H]1C[C@H](N)[C@H](O)[C@H](C)O1` [DOXORUBICIN], the GI50 worked out at 0.09 µM in experiment [1] (Homo sapiens, NCI-H23, 72 h); 0.077 µM in experiment [2] (Homo sapiens, HCT-15, 72 h); 0.086 µM in experiment [3] (Homo sapiens, NUGC-3, 72 h); 0.08 µM in experiment [4] (Homo sapiens, ACHN, 72 h); 0.076 µM in experiment [5] (Homo sapiens, PC-3, 72 h); 0.068 µM in experiment [6] (Homo sapiens, MDA-MB-231, 72 h).

Turning to `c1ccc2c3c(ccc2c1)OCc1cc2c(cnc4ccccc42)nc1-3`, the GI50 was > 10 µM in experiment [1] (Homo sapiens, NCI-H23, 72 h); > 10 µM in experiment [2] (Homo sapiens, HCT-15, 72 h); > 10 µM in experiment [3] (Homo sapiens, NUGC-3, 72 h); > 10 µM in experiment [4] (Homo sapiens, ACHN, 72 h); > 10 µM in experiment [5] (Homo sapiens, PC-3, 72 h); > 10 µM in experiment [6] (Homo sapiens, MDA-MB-231, 72 h).

For `Cc1c2c(nc3cnc4ccccc4c13)-c1c(ccc3ccccc13)OC2`, the GI50 was > 10 µM in experiment [1] (Homo sapiens, NCI-H23, 72 h); > 10 µM in experiment [2] (Homo sapiens, HCT-15, 72 h); > 10 µM in experiment [3] (Homo sapiens, NUGC-3, 72 h); > 10 µM in experiment [4] (Homo sapiens, ACHN, 72 h); > 10 µM in experiment [5] (Homo sapiens, PC-3, 72 h); > 10 µM in experiment [6] (Homo sapiens, MDA-MB-231, 72 h).

On to `COc1ccc(Br)c2c1OCc1c-2nc2cnc3ccccc3c2c1C`, for which the 50% growth inhibitory concentration (GI50) in experiment [1] (Homo sapiens, NCI-H23, 72 h) was > 10 µM; in experiment [2] (Homo sapiens, HCT-15, 72 h) it was > 10 µM; in experiment [3] (Homo sapiens, NUGC-3, 72 h) it was > 10 µM; in experiment [4] (Homo sapiens, ACHN, 72 h) it was > 10 µM; in experiment [5] (Homo sapiens, PC-3, 72 h), > 10 µM; in experiment [6] (Homo sapiens, MDA-MB-231, 72 h), > 10 µM.

Regarding `Fc1ccc2c(c1)-c1nc3cnc4ccccc4c3cc1CO2` [listing 1 of 2 here], the GI50 in experiment [1] (Homo sapiens, NCI-H23, 72 h) was 1.87 µM; in experiment [2] (Homo sapiens, HCT-15, 72 h), 2.19 µM; in experiment [3] (Homo sapiens, NUGC-3, 72 h), 1.85 µM; in experiment [4], 3.21 µM; in experiment [5], 2.79 µM; in experiment [6] (Homo sapiens, MDA-MB-231, 72 h), 2.2 µM.

In the case of `c1ccc2c(c1)OCc1cc3c(cnc4ccccc43)nc1-2`, the GI50 is > 10 µM in experiment [1] (Homo sapiens, NCI-H23, 72 h); > 10 µM in experiment [2] (Homo sapiens, HCT-15, 72 h); > 10 µM in experiment [3] (Homo sapiens, NUGC-3, 72 h); > 10 µM in experiment [4] (Homo sapiens, ACHN, 72 h); > 10 µM in experiment [5] (Homo sapiens, PC-3, 72 h); > 10 µM in experiment [6] (Homo sapiens, MDA-MB-231, 72 h).

`CC(C)(C)c1cc2c(c(C(C)(C)C)c1)OCc1cc3c(cnc4ccccc43)nc1-2`: the GI50 in experiment [1] (Homo sapiens, NCI-H23, 72 h) was > 10 µM; in experiment [2] (Homo sapiens, HCT-15, 72 h), > 10 µM; in experiment [3] (Homo sapiens, NUGC-3, 72 h) it was > 10 µM; in experiment [4] (Homo sapiens, ACHN, 72 h), > 10 µM; in experiment [5] (Homo sapiens, PC-3, 72 h), > 10 µM; in experiment [6] (Homo sapiens, MDA-MB-231, 72 h), > 10 µM.

Turning to `Cc1ccc2c(c1)-c1nc3cnc4ccccc4c3c(C)c1CO2`, the GI50 in experiment [1] (Homo sapiens, NCI-H23, 72 h) is > 10 µM; in experiment [2] (Homo sapiens, HCT-15, 72 h) it was > 10 µM; in experiment [3] (Homo sapiens, NUGC-3, 72 h), > 10 µM; in experiment [4] (Homo sapiens, ACHN, 72 h), > 10 µM; in experiment [5] (Homo sapiens, PC-3, 72 h), > 10 µM; in experiment [6] (Homo sapiens, MDA-MB-231, 72 h), > 10 µM.

Regarding `Fc1ccc2c(c1)-c1nc3cnc4ccccc4c3cc1CO2` [listing 2 of 2 here], the GI50 in experiment [1] came out at 1.03 µM; in experiment [2], 1.56 µM; in experiment [3], 1.37 µM; in experiment [4] it was 1 µM; in experiment [5], 1.27 µM; in experiment [6] it was 1.23 µM.

On to `COc1cccc2c1OCc1c-2nc2cnc3ccccc3c2c1C` [listing 1 of 2 here], for which the GI50 in experiment [1] (Homo sapiens, NCI-H23, 72 h) was found to be 1.56 µM; in experiment [2] (Homo sapiens, HCT-15, 72 h), 1.79 µM; in experiment [3] (Homo sapiens, NUGC-3, 72 h) it was 2.62 µM; in experiment [4] (Homo sapiens, ACHN, 72 h) it was 2.19 µM; in experiment [5] (Homo sapiens, PC-3, 72 h), 1.61 µM; in experiment [6] (Homo sapiens, MDA-MB-231, 72 h), 1.52 µM.

On to `Cc1ccc2c(c1)-c1nc3cnc4ccccc4c3cc1CO2`, for which the GI50 is > 10 µM in experiment [1] (Homo sapiens, NCI-H23, 72 h); > 10 µM in experiment [2] (Homo sapiens, HCT-15, 72 h); > 10 µM in experiment [3] (Homo sapiens, NUGC-3, 72 h); > 10 µM in experiment [4] (Homo sapiens, ACHN, 72 h); > 10 µM in experiment [5] (Homo sapiens, PC-3, 72 h); > 10 µM in experiment [6] (Homo sapiens, MDA-MB-231, 72 h).

For `COc1cccc2c1OCc1c-2nc2cnc3ccccc3c2c1C` [listing 2 of 2 here], the inhibition (in general, the drop in the measured response relative to a control, in per cent) in experiment [7] is 14.4% and 10.2%; in experiment [8], 0% and 23.5%.
